Active and inactive are the calls of the source. No cut-off for these calls is given here.
How the values were obtained:
[1] = molecular target: T1, Vitamin D3 receptor (Homo sapiens) (UniProt P11473); experiment: Binding affinity to human VDR ligand binding domain assessed as SRC1 peptide binding dissociation constant by fluorescence anisotrophy relative to 1-alpha,25(OH)(2)D(3)
T1 sequence (whole entry): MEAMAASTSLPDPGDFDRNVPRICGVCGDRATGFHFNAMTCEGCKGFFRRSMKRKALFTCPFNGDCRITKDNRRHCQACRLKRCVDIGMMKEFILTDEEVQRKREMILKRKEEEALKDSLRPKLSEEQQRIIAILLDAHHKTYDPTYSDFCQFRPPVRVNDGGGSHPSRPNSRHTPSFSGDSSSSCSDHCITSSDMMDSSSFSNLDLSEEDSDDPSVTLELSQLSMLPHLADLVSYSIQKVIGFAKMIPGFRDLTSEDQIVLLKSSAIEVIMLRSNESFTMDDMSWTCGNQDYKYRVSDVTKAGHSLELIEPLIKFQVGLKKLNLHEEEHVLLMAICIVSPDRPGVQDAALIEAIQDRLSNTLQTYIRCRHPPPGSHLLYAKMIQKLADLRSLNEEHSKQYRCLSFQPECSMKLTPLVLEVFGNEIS
Procedure, shortened: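 Steady-state fluorescence anisotropy at 20 °C. Kd obtained from anisotropy values of free peptide, peptide at each protein concentration and plateau. Representative of three experiments.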

HL-60 [2] = experiment: Induction of cell differentiation in human HL60 cells assessed as CD11c and CD14 expression at 0.1 nM after 96 hrs relative to untreated control; type: functional
Procedure, shortened: (§1)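 HL60 cells plated at 4 × 10^5 cells/mL in RPMI/10% FCS at 37 °C and treated 96 h, with 0.7% ethanol control. Stained with PE-anti-CD11c and FITC-anti-CD14, and Topro-3 added to exclude dead cells. Flow cytometry counted the CD11c/CD14 double-positive subpopulation. Representative of three experiments.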

Mus musculus = experiment: Toxicity in C57BL/6J mouse assessed as increase in serum calcium level at 0.1 ug/kg, ip administered every 2 days for 3 weeks; type: organism-based; conditions: in vivo, 0.0001 mg/kg
Procedure, shortened: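 Male C57BL/6J mice, 6-7 weeks old, 6-7 per group. Ligand in sesame oil given ip at 0.1 μg/kg every second day for 3 weeks; vehicle controls received sesame oil. Serum calcium measured weekly after a 3 h fast, by clinical analyzer kit. Mean ± SEM.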

HL-60 [3] = experiment: Antiproliferative activity against human HL60 cells after 96 hrs; type: functional, cell-based
Procedure, shortened: (§2)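 HL60 cells grown in RPMI with 10% fetal calf serum at 37 °C without CO2. Plated at 4 × 10^5 cells/mL and exposed 96 h to various ligand concentrations, with 0.7% ethanol as control. Cells then counted; mean ± SEM.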

HL-60 [4] = experiment: Induction of cell differentiation in human HL60 cells assessed as CD11c and CD14 expression after 96 hrs; type: functional, cell-based; procedure, shortened: as §1
HL-60 [5] = experiment: Antiproliferative activity against human HL60 cells at 0.1 nM after 96 hrs; type: functional, cell-based; procedure, shortened: as §2
[6] = molecular target: T1, Vitamin D3 receptor (Homo sapiens); experiment: Agonist activity at GAL4 tagged human VDR ligand binding domain expressed in MCF7 cells assessed as receptor transactivation at 0.1 nM by luciferase reporter gene assay relative to (20S,23S)-epoxymethano-1 alpha,25-dihydroxyvitamin D(3); type: cell-based
Procedure, shortened: (§3)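 Gal4 DBD fused to human VDR LBD (90-427). MCF-7 cells seeded at 10^5 per well and grown overnight in phenol red-free DMEM with 10% charcoal-treated FCS and insulin. Transfected (jetPEI) with Gal4-VDR, ptk-LUC reporter and β-galactosidase plasmid. Ligand or solvent added 10 h later in phenol red-free DMEM/10% FCS. Luciferase read 24 h after stimulation and normalized to β-galactosidase. Triplicates, at least three experiments.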

[7] = molecular target: T1, Vitamin D3 receptor (Homo sapiens); experiment: Agonist activity at GAL4 tagged human VDR ligand binding domain expressed in MCF7 cells assessed as receptor transactivation at 0.1 nM by luciferase reporter gene assay relative to 1-alpha,25(OH)(2)D(3); type: cell-based; procedure, shortened: as §3
[8] = molecular target: T1, Vitamin D3 receptor (Homo sapiens); experiment: Agonist activity at GAL4 tagged human VDR ligand binding domain expressed in MCF7 cells assessed as receptor transactivation at 5 nM by luciferase reporter gene assay relative to 1-alpha,25(OH)(2)D(3); type: cell-based; procedure, shortened: as §3
[9] = molecular target: T1, Vitamin D3 receptor (Homo sapiens); experiment: Agonist activity at GAL4 tagged human VDR ligand binding domain expressed in MCF7 cells assessed as receptor transactivation at 0.1 nM by luciferase reporter gene assay relative to 2alpha-methyl-(20S,23S)-epoxymethano-1 alpha,25-dihydroxyvitamin D(3); type: cell-based; procedure, shortened: as §3
[10] = molecular target: T1, Vitamin D3 receptor (Homo sapiens); experiment: Agonist activity at GAL4 tagged human VDR ligand binding domain expressed in MCF7 cells assessed as receptor transactivation at 5 nM by luciferase reporter gene assay relative to 2alpha-methyl-(20S,23S)-epoxymethano-1 alpha,25-dihydroxyvitamin D(3); type: cell-based; procedure, shortened: as §3
[11] = molecular target: T1, Vitamin D3 receptor (Homo sapiens); experiment: Agonist activity at GAL4 tagged human VDR ligand binding domain expressed in MCF7 cells assessed as receptor transactivation at 1 nM by luciferase reporter gene assay relative to 2alpha-methyl-(20S,23S)-epoxymethano-1 alpha,25-dihydroxyvitamin D(3); type: cell-based; procedure, shortened: as §3

| Compound | fold change (FC) [1] | Activity (HL-60 [2]) | Activity (Mus musculus) | Activity (HL-60 [3]) | Activity (HL-60 [4]) | Activity (HL-60 [5]) | fold change (FC) (HL-60 [2]) | fold change (FC) [6] | fold change (FC) [7] | Activity [8] | Activity [9] [%] | Activity [10] [%] | Activity [11] [%] |
| --- | --- | --- | --- | --- | --- | --- | --- | --- | --- | --- | --- | --- | --- |
| C=C1/C(=C\C=C2/CCC[C@]3(C)[C@@H]([C@@H]4C[C@H](CC(C)(C)O)CO4)CC[C@@H]23)C[C@@H](O)[C@H](C)[C@@H]1O | 3.2 | inactive | Non-toxic | Dose-dependent effect | Dose-dependent effect | inactive |  |  |  |  |  |  |  |
| C=C1/C(=C\C=C2/CCC[C@]3(C)[C@@H]([C@H](C)CCCC(C)(C)O)CC[C@@H]23)C[C@@H](O)C[C@@H]1O |  | inactive |  |  |  | inactive |  |  |  |  |  |  |  |
| C=C1/C(=C\C=C2/CCC[C@]3(C)[C@@H]([C@@H]4C[C@@H](CC(C)(C)O)CO4)CC[C@@H]23)C[C@@H](O)[C@H](C)[C@@H]1O | 1.3 | Active | Toxic |  |  | Active | 10 | 3.8 | 13 | Active |  |  |  |
| C=C1/C(=C\C=C2/CCC[C@]3(C)[C@@H]([C@@H]4C[C@@H](CC(C)(C)O)CO4)CC[C@@H]23)C[C@@H](O)C[C@@H]1O | 0.9 | inactive | Toxic |  |  | inactive |  |  |  |  | 26 | 73 | 42 |
| C=C1/C(=C\C=C2/CCC[C@]3(C)[C@@H]([C@@H]4C[C@H](CC(C)(C)O)CO4)CC[C@@H]23)C[C@@H](O)C[C@@H]1O | 1.7 | inactive |  | Dose-dependent effect | Dose-dependent effect | inactive |  |  |  |  |  |  |  |

From ChEMBL document CHEMBL1156853, “Structure-function relationships and crystal structures of the vitamin D receptor bound 2 alpha-methyl-(20S,23S)- and 2 alpha-methyl-(20S,23R)-epoxymethano-1 alpha,25-dihydroxyvitamin D3” (J Med Chem, 2010)
